From ChEMBL document CHEMBL1137712, “Antidyslipidemic and antioxidative activities of 8-hydroxyquinoline derived novel keto-enamine Schiffs bases” (Eur J Med Chem, 2009)
Activity calls are given as the source filed them. The rule behind the calls is not given here.

Key:
[1] = Antioxidant activity assessed as inhibition of xanthine-xanthine oxidase generated superoxide anion radical production at 20 ug/ml by spectrophotometry; type: functional; design: scale not given: the % may be the effect or the level left
Outline: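 Superoxide generated enzymatically with xanthine, xanthine oxidase (0.04 U) and nitroblue tetrazolium in 100 mM phosphate buffer, pH 8.2, with or without test sample. Samples sonicated in phosphate buffer before use. Incubated 30 min at 37 °C, then stopped with glacial acetic acid. Formazan read at 560 nm. Percent inhibition calculated using formazan absorption coefficient 7.2 × 10³ M/cm.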

[2] = Antioxidant activity assessed as inhibition of xanthine-xanthine oxidase generated superoxide anion radical production at 200 ug/ml by spectrophotometry; type: functional; design: scale not given: the % may be the effect or the level left
Outline: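 Superoxide generated by xanthine, xanthine oxidase 0.04 U and nitroblue tetrazolium in 100 mM phosphate buffer pH 8.2, with or without compound sonicated in buffer; 37 °C for 30 min, stopped with glacial acetic acid; formazan read at 560 nm, percent inhibition from absorption coefficient 7.2 × 10³ M/cm; allopurinol reference.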

[3] = Antioxidant activity assessed as inhibition non-enzymatic reactants generated hydroxyl radical production at 200 ug/ml by spectrophotometry; type: functional; design: scale not given: the % may be the effect or the level left
Outline: (§1)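 Hydroxyl radicals generated non-enzymically from deoxyribose 2.8 mM, FeSO4 2 mM, sodium ascorbate 2.0 mM and H2O2 2.8 mM in 50 mM KH2PO4 pH 7.4, with or without compound, 37 °C for 90 min; MDA measured spectrophotometrically by thiobarbituric acid method, with reference samples and reagent blanks; mannitol reference.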

Rattus norvegicus [4] = experiment: Antidyslipidemic activity against triton-induced hyperlipidemia in Charles Foster rat assessed as reduction in total cholesterol level at 100 mg/kg, po after 18 hrs by spectrophotometry relative to control; type: functional
Outline: (§2)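 Male adult Charles Foster rats (200–225 g), six per group. Triton WR-1339 400 mg/kg ip with simultaneous oral dosing at 100 mg/kg in 0.2% w/v gum acacia suspension; diet withdrawn; vehicle controls. At 18 h, thiopentone anaesthesia, retro-orbital blood into EDTA, plasma diluted 1:3 in saline; Tc, Tg, Pl by standard enzymatic kits; Student's t-test versus triton group, P<0.05.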

Rattus norvegicus [5] = experiment: Antidyslipidemic activity against triton-induced hyperlipidemia in Charles Foster rat assessed as reduction in triglyceride level at 100 mg/kg, po after 18 hrs by spectrophotometry relative to control; type: functional; outline: as §2
Rattus norvegicus [6] = experiment: Antidyslipidemic activity in Charles Foster rat hyperlipidemia model assessed as suppression of triton-induced post heparin lipolytic activity at 100 mg/kg, po after 18 hrs by spectrophotometry relative to control; type: functional
Outline: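 Post-heparin lipolytic activity in plasma of male Charles Foster rats given triton WR-1339 400 mg/kg ip plus oral dose 100 mg/kg in gum acacia, six per group, sampled at 18 h; assayed spectrophotometrically per Wing and Robinson, expressed as nmol free fatty acid formed/h/ml plasma; triton group compared with control, treated with triton group.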

Rattus norvegicus [7] = experiment: Antidyslipidemic activity against triton-induced hyperlipidemia in Charles Foster rat assessed as reduction in phospholipid level at 100 mg/kg, po after 18 hrs by spectrophotometry relative to control; type: functional; outline: as §2
[8] = Antioxidant activity assessed as inhibition microsomal lipid peroxidation at 200 ug/ml by thiobarbituric acid test; type: functional; design: scale not given: the % may be the effect or the level left; conditions: Microsome
[9] = Cytotoxicity against primary osteoblast cells; type: cell-based
Vero = experiment: Cytotoxicity against african green monkey Vero cells; type: cell-based; conditions: chlorocebus sabaeus
[10] = Antioxidant activity assessed as inhibition microsomal lipid peroxidation at 100 ug/ml by thiobarbituric acid test; type: functional; design: scale not given: the % may be the effect or the level left; conditions: Microsome
[11] = Antioxidant activity assessed as inhibition non-enzymatic reactants generated hydroxyl radical production at 100 ug/ml by spectrophotometry; type: functional; design: scale not given: the % may be the effect or the level left; outline: as §1

Oc1ncnc2[nH]ncc12
Activity [1]: 84%

CCN/C=C1/C=C(C=O)c2cccnc2C1=O
Activity [2]: Active | Activity [3]: Active | Activity (Rattus norvegicus [4]): Active | Activity (Rattus norvegicus [5]): Active | Activity (Rattus norvegicus [6]): 5% | Activity (Rattus norvegicus [7]): Active | Activity [8]: Active

O=CC1=C/C(=C/NCCCN2CCOCC2)C(=O)c2ncccc21
Activity [2]: inactive | Activity [3]: inactive | Activity (Rattus norvegicus [4]): Active | Activity (Rattus norvegicus [5]): Active | Activity (Rattus norvegicus [6]): 5% | Activity (Rattus norvegicus [7]): Active | Activity [8]: inactive

Cc1ccc(C)c(OCCCC(C)(C)C(=O)O)c1 [GEMFIBROZIL]
Activity (Rattus norvegicus [4]): 36% | Activity (Rattus norvegicus [5]): 38% | Activity (Rattus norvegicus [6]): 27% | Activity (Rattus norvegicus [7]): 34%

O=CC1=C/C(=C/NCc2ccccc2)C(=O)c2ncccc21
Activity [2]: Active | Activity [3]: Active | Activity (Rattus norvegicus [6]): 5% | Activity [8]: Active

O=CC1=C/C(=C/NCCN2CCOCC2)C(=O)c2ncccc21
Activity [2]: inactive | Activity [3]: inactive | Activity (Rattus norvegicus [4]): Active | Activity (Rattus norvegicus [5]): Active | Activity (Rattus norvegicus [6]): 5% | Activity (Rattus norvegicus [7]): Active | Activity [8]: inactive

CN/C=C1/C=C(C=O)c2cccnc2C1=O
Activity [2]: Active | Activity [3]: Active | Activity (Rattus norvegicus [4]): 26% | Activity (Rattus norvegicus [5]): 24% | Activity [9]: Non-toxic | Activity (Vero): Non-toxic | Activity (Rattus norvegicus [6]): 5% | Activity (Rattus norvegicus [7]): 25% | Activity [8]: Active

CC(C)N/C=C1/C=C(C=O)c2cccnc2C1=O
Activity [2]: 47% | Activity [3]: 38% | Activity (Rattus norvegicus [4]): Active | Activity (Rattus norvegicus [5]): Active | Activity (Rattus norvegicus [6]): 5% | Activity (Rattus norvegicus [7]): Active | Activity [8]: 35%

Cc1c(C)c2c(c(C)c1O)CC[C@@](C)(CCC[C@H](C)CCC[C@H](C)CCCC(C)C)O2
Activity [10]: 47%

Cc1ccc(N/C=C2/C=C(C=O)c3cccnc3C2=O)cc1
Activity [2]: 44% | Activity [3]: 36% | Activity (Rattus norvegicus [4]): 23% | Activity (Rattus norvegicus [5]): 25% | Activity (Rattus norvegicus [6]): 5% | Activity (Rattus norvegicus [7]): 18% | Activity [8]: 41%

CC(C)CCCCN/C=C1/C=C(C=O)c2cccnc2C1=O
Activity [2]: inactive | Activity [3]: inactive | Activity (Rattus norvegicus [4]): Active | Activity (Rattus norvegicus [5]): Active | Activity (Rattus norvegicus [6]): 5% | Activity (Rattus norvegicus [7]): Active | Activity [8]: inactive

OC[C@@H](O)[C@@H](O)[C@H](O)[C@H](O)CO
Activity [11]: 50%

CC(C)(C)N/C=C1/C=C(C=O)c2cccnc2C1=O
Activity [2]: Active | Activity [3]: Active | Activity (Rattus norvegicus [4]): Active | Activity (Rattus norvegicus [5]): Active | Activity (Rattus norvegicus [6]): 5% | Activity (Rattus norvegicus [7]): Active | Activity [8]: Active
